Mdm2 ligase inh – MDM2-luciferase reporter signal enhancers, primary screen, MDM2 E3 ligase inhibitor project, cell-based, luminescence, 1536-well; E3 ubiquitin-protein ligase Mdm2 (Homo sapiens), Q00987; cell-based MDM2 ubiquitination luciferase reporter, 2 h; 0 = plate control, 100 = twice control, blank-subtracted; signal enhancement, % at 5 µM; 0.11% of 210,000 active; AID 1230, 2008;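 active means signal enhancement of 30% or more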;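 further: luminescence tracks abundance of the self-degrading MDM2-luciferase fusion protein; higher signal means inhibition of MDM2 E3 ligase activity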
Target sequence (Q00987 whole entry, looked up, the tested form may be a part): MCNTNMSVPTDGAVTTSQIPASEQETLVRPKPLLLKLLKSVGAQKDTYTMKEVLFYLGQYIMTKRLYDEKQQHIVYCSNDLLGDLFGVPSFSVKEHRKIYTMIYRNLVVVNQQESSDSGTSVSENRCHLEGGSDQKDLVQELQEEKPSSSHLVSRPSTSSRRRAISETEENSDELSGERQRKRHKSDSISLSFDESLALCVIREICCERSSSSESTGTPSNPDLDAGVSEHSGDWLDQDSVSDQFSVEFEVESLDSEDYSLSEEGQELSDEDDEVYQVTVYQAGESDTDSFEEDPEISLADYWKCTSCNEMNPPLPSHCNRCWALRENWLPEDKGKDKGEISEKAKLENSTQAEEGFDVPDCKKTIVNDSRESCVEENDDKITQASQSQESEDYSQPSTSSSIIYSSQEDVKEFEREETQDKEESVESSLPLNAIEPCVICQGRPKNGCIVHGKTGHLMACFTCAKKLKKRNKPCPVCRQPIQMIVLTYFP
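Material: stable MDM2–luciferase fusion reporter cells / Quantity: 2000 cells/well / Dosing: single 5 µM compound dose, 0.2% final DMSO / Buffer or medium: DMEM / Schedule: 4 h cell settling then 2 h compound exposure, 37 °C / Detection: luminescence with SteadyLite reagent, 15 min at room temperature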
S1P3 antagonist – S1P3 receptor antagonists, primary screen, cell-based; Sphingosine 1-phosphate receptor 3 (Homo sapiens), Q99500; AID 485, 2006; inhibition, % at 4.98 µM; 0.27% of 170,000 active; CHO S1P3 NFAT-BLA reporter, FRET fluorescence, antagonist mode;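 active means inhibition above the plate cutoff, the mean inhibition of test wells on that plate plus 3 SD, cut at about 28% in these data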;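 further: cells challenged with S1P at its EC80 of 0.8 µM; blue over green emission ratio from cleaved BLA substrate after 4 h stimulation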
S1P4 antagonist – S1P4 receptor antagonists, primary screen, cell-based. inhibition, % at 4.98 µM. 0.26% of 220,000 active. Sphingosine 1-phosphate receptor 4 (Homo sapiens), O95977. S1P4-expressing cells, antagonist mode, reporter read-out; in the data active means inhibition above about 29%
S1P4 ag – S1P4 receptor agonists, primary screen, cell-based; Sphingosine 1-phosphate receptor 4 (Homo sapiens), O95977; activation, % at 4.98 µM; AID 1509, 2009; 0.35% of 220,000 active; S1P4-expressing cell line, agonist reporter assay; in the data active means activation above about 11%
Calb biofilm kill – clotrimazole potentiators killing C. albicans biofilm, primary screen, 4-compound mixtures; C. albicans biofilm persisters + clotrimazole, fluorescence viability; primary screen in compound mixtures of four per well; inhibition, % at 7.6 µM; 0.02% of 120,000 active;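 active means inhibition above 30.3% in the primary screen of four-compound pools, then above 30% when the compound was retested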;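 further: compounds exposed to preformed 24 h biofilms for 48 h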
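Test system: C. albicans biofilms. Buffer or medium: RPMI/MOPS medium, pH 7.0. Timing: 48 h compound exposure at 37 °C. Technique: Alamar Blue fluorescence. Evaluation: percent inhibition of biofilm viability.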
Each line names hits and unclear results; the compound was inactive in the other large screens. An excerpt weighted towards active compounds, which were near 0.9% of everything screened.

Cc1cc(C)c(S(=O)(=O)NCc2ccncc2)c(C)c1	none (no result: S1P3 antagonist, Calb biofilm kill)
CN(C)c1nc(N)nc(-c2nc3ccccc3s2)n1	S1P3 antagonist 60 (no result: Calb biofilm kill)
O=C1C(Cl)=C(N2CCCCC2)C(=O)C(Cl)=C1c1cnc(N2CCCCC2)s1	Mdm2 ligase inh 72 (no result: S1P3 antagonist)
CC(=O)c1c(C(C)=O)c(C)n(Cc2ccccc2)c1C	none (no result: Calb biofilm kill)
O=C(Cn1cnc2ccccc2c1=O)NCCC(=O)N1CCN(Cc2ccccc2)CC1	Mdm2 ligase inh 34 (no result: Calb biofilm kill)
O=S(=O)(Cc1ccccc1)NCc1ccccn1	S1P3 antagonist 103 (no result: Calb biofilm kill)
Cn1c(N/N=C/c2cc3ccccc3nc2Cl)nc2ccccc21	none
COc1ccc(CNC(=O)COC(=O)c2ccco2)cc1	none
NS(=O)(=O)c1ccc(N2N=C(c3ccccc3)CC2c2cccc(F)c2)cc1 (centres undefined)	none
CCC/C=N/NC(=O)c1cccc(Br)c1	none
CC(=O)Nc1cccc(NC(=O)CSc2nnnn2C)c1	S1P3 antagonist 70 (no result: Calb biofilm kill)
C=CCn1c(C)c(C(C)=O)c(N2CCCC2)nc1=S	none (no result: Calb biofilm kill)
N=C1S/C(=C\c2ccc(-c3cccc(Cl)c3)o2)C(=O)N1c1nccs1	Mdm2 ligase inh 36
CC(C)C(=O)N1CCN(c2ccc(NC(=O)c3ccc([N+](=O)[O-])o3)cc2Cl)CC1	S1P4 antagonist 47
CC1=C(OC(=O)c2ccccc2)C(C)(C)C(c2ccc(Br)cc2)OC1=O (centres undefined)	none (no result: S1P3 antagonist, Calb biofilm kill)
COc1ccc(-c2cc(C(=O)NNC3=NCCC3)c3c(C)nn(-c4ccccc4)c3n2)cc1	none
O=C(COc1ccccc1)Nc1ncccn1	Mdm2 ligase inh 35 (no result: S1P3 antagonist, Calb biofilm kill)
CC1CCCCC1NC(=O)CCCn1c(=S)[nH]c2ccccc2c1=O (centres undefined)	none
CCCN1C(=O)/C(=C/c2ccc(N3CCOCC3)cc2)NC1=S	none
O=C(CCCn1c(=S)[nH]c2ccccc2c1=O)NC1CCCC1	S1P3 antagonist 60 (no result: Calb biofilm kill)
CCN(C(=O)CSc1nc2ccccc2c(=O)n1-c1cccc(C)c1)C1CCS(=O)(=O)C1 (centres undefined)	Mdm2 ligase inh 63
Cc1cc(C)c(NC(=O)CN2CCN(C)CC2)c(C)c1	S1P3 antagonist 79 (no result: S1P4 antagonist, S1P4 ag, Calb biofilm kill)
O=C(c1ccc2c(c1)OCO2)C1CCCN(C2CCN(CCc3ccccc3)CC2)C1 (centres undefined)	none
COC(=O)NCC(c1ccco1)N1CCN(c2ccc(OC)cc2)CC1 (centres undefined)	none
O=C(Nc1ccc(N2CCOCC2)cc1)Nc1ccc2nc(-c3ccco3)c(-c3ccco3)nc2c1	S1P3 antagonist 57 (no result: Calb biofilm kill)
O=C(O)C1CC=CCC1C(=O)Nc1ccccc1C(=O)N1CCN(c2ccc(Cl)cc2)CC1 (centres undefined)	none
Cc1ccc(C(=O)NCC#N)cc1	none
COc1ccc(-c2nsc(SCC(=O)Nc3ccc4c(c3)OCO4)n2)cc1	Mdm2 ligase inh 32
CNC(=S)NNC(=O)c1cn(C)nc1C	none
Cc1c(-c2cccc(NC(=O)c3cccs3)c2)nc2ncccn12	none
CCCCc1nc(SCc2ccc([N+](=O)[O-])cc2)n[nH]1	none
c1ccc2c(NCCCN3CCOCC3)c3ccccc3nc2c1	S1P4 ag 11
COc1ccc(OC)c(NC(=O)CSc2ncccc2C(=O)O)c1	none (no result: Calb biofilm kill)
Cn1cc(Br)c(-c2cccc(NC(=O)CCCC(=O)O)c2)n1	none
O=C(CSc1n[nH]c(-c2ccncc2)n1)c1ccccc1	S1P3 antagonist 72 (no result: Calb biofilm kill)
COCCOC(=O)c1[nH]c2c(c1C)C(=O)CC(c1ccco1)C2 (centres undefined)	none (no result: Calb biofilm kill)
Cc1cc([N+](=O)[O-])ccc1NC(=O)c1ccco1	none
O=C(CNC(=O)c1ccccc1)OCc1cccc([N+](=O)[O-])c1	none
COc1ccc(-c2cc(C(F)F)n3ncc(C(=O)N4CCCCC4)c3n2)cc1	none (no result: S1P3 antagonist, Calb biofilm kill)
COc1cccc(-c2cc(C(=O)Nc3c(C)nn(Cc4ccccc4)c3C)no2)c1	S1P3 antagonist 54 (no result: Calb biofilm kill)
CCC(C)C(=O)Nc1ccc(OC)cc1[N+](=O)[O-] (centres undefined)	none
CN(C)c1oc(-c2ccccc2Cl)nc1C#N	Mdm2 ligase inh 32 (no result: Calb biofilm kill)
COc1ccc(C2C3=C(CC(C)(C)CC3=O)OC(N)=C2[N+](=O)[O-])cc1 (centres undefined)	none
CCOC(=O)C1C(c2ccccc2)N(C)OC1(O)C(F)(F)F (centres undefined)	Mdm2 ligase inh 35
Cc1cccc2c1c1ccc3c(c1n2C)C(=O)C=CC3=O	Mdm2 ligase inh 54
CC(C(=O)Nc1cccnc1)c1ccc([N+](=O)[O-])cc1 (centres undefined)	none
N=C(N=C(N)N)N1CCc2ccccc21	none
CCCNc1cc(C)oc(=O)c1C(=O)CC	none
O=C(Cn1ncc(Cl)c(Cl)c1=O)NCC1CCCCC1	Mdm2 ligase inh 80
O=C(Nc1nnc(-c2ccc(Cl)s2)o1)C1CC1	none
COc1cccc(-n2nc(C(N)=O)c(O)cc2=O)c1	none
CCOC(=O)c1[nH]c2ccccc2c1NC(=O)CC	S1P3 antagonist 55 (no result: Calb biofilm kill)
CCn1c(SCC(=O)c2ccc(O)c(O)c2)nnc1-c1ccccc1OC	S1P3 antagonist 74 (no result: Calb biofilm kill)
Cc1c(C(=O)OCCOC(C)C)[nH]c2c1C(=O)CC(c1ccco1)C2 (centres undefined)	S1P3 antagonist 54 (no result: Calb biofilm kill)
COc1cc(NC(=O)c2cnc(N)s2)cc(C(=O)Nc2cccc(C(F)(F)F)c2)c1	Mdm2 ligase inh 32 (no result: S1P3 antagonist, S1P4 antagonist, S1P4 ag)
Cc1ccc2[nH]c3c(NCc4ccco4)ncnc3c2c1	S1P3 antagonist 59 (no result: Mdm2 ligase inh, Calb biofilm kill)
C=CCc1c(C)[nH]c(=O)[nH]c1=O	none
Cc1nnc(NC(=O)CSc2nnc(Cc3cccn3C)n2-c2cccc(C(F)(F)F)c2)s1	S1P3 antagonist 88 (no result: Calb biofilm kill)
O=C(Nc1cccc(C(F)(F)F)c1)c1cc(S(=O)(=O)N2CCCCC2)ccc1N1CCOCC1	Mdm2 ligase inh 38 (no result: S1P3 antagonist, Calb biofilm kill)
O=C1CC(c2cccc(Cl)c2)CC(O)=C1C=NC1CCCC1 (centres undefined)	Mdm2 ligase inh 32
O=[N+]([O-])c1ccc(O)c2ncccc12	Calb biofilm kill 32 (no result: Mdm2 ligase inh)
CCCCSc1nnc(-c2c[nH]c3ccccc23)n1C	S1P3 antagonist 101 (no result: Calb biofilm kill)
CCOC(=O)c1c(NC(=O)c2nn(CC)cc2Br)c(C#N)cn1-c1ccccc1	S1P3 antagonist 59 (no result: Calb biofilm kill)
O=C(Nc1ccccc1C(=O)NCc1cccnc1)c1cccc([N+](=O)[O-])c1	none
CCN1C(=O)CS/C1=N\S(=O)(=O)c1ccc(Cl)cc1	none
CCCC(=O)Nc1ccc(-c2ccc(NC(=O)CCC)cc2)cc1	none
O=C(/C=C1\C(=O)Nc2ccccc21)/C=C1\C(=O)Nc2ccccc21	S1P4 antagonist 46

Compound activity as filed in PubChem BioAssay.
